From ChEMBL document CHEMBL1121715, “New antiarrhythmic agents. 4. 1'-(Aminoalkyl)-1,2,3,4-tetrahydronaphthalene-1-spiro-3'-pyrrolidine-2',5'-dione derivatives” (J Med Chem, 1981)
Where “and” joins values, the source holds several entries; their conditions need not be identical. Equal entries are not always repeated.

How the values were obtained:
Canis familiaris [1] = assay: Ventricular rate was measured in anesthetized dog at 0.042 dose; assay type: functional, Canis lupus familiaris, Heart; conditions: in the assay text read “unanesthetized dog” for “anesthetized dog”
Outline: (§1)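 Adult female dogs (6.7–14.5 kg) had two-stage ligation of the left anterior descending coronary artery the day before testing. After control ventricular rate, % ectopic beats and mean arterial pressure were recorded, the drug (HCl salt, isotonic solution) was infused iv without anesthesia at 0.1, 0.5 or 1.0 (mg/kg)/min, mostly 0.5. Infusion continued until the arrhythmia was abolished or cardiovascular/CNS toxicity appeared. Cumulative dose is given in mmol/kg; toxicity included convulsion and P-R prolongation ≥25%.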

Canis familiaris [2] = assay: Ventricular rate was measured in anesthetized dog at 0.084 dose; assay type: functional, Canis lupus familiaris, Heart; conditions: in the assay text read “unanesthetized” for “anesthetized”
Outline: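 Adult female dogs (6.7–14.5 kg) had ventricular arrhythmias from two-stage ligation of the left anterior descending coronary artery the day before. Ventricular rate (bpm) was read at maximal antiarrhythmic effect against cumulative dose.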

Canis familiaris [3] = species on record: Canis familiaris; assay: Nature of toxicity was expressed; convulsion; assay type: organism-based, Canis lupus familiaris; conditions: dog, in vivo; outline: as §1
[4] = Percentage toxicity measured as death of mice.; assay type: organism-based; parameters: concentration or dose not given beside the values; conditions: mouse, in vivo; read-out: Death
Canis familiaris [5] = species on record: Canis familiaris; assay: (§2) The dose at which toxicity was measured; assay type: organism-based, Canis lupus familiaris; conditions: dog, in vivo; outline: as §1
Canis familiaris [6] = assay: MABP value was measured in anesthetized dog at 0.056 dose; assay type: functional, Canis lupus familiaris; conditions: in the assay text read “unanesthetized dog” for “anesthetized dog”; outline: as §1
Canis familiaris [7] = assay: Ventricular rate was measured in anesthetized dog at 0.038 dose; assay type: functional, Canis lupus familiaris, Heart; conditions: in the assay text read “unanesthetized dog” for “anesthetized dog”; outline: as §1
Canis familiaris [8] = species on record: Canis familiaris; assay: as §2; assay type: organism-based, Canis lupus familiaris; parameters: unit: mmol/kg; conditions: dog, in vivo; outline: as §1
Canis familiaris [9] = assay: % ectopic beats was measured in unanesthetized dog at 0.084 dose
Mus musculus [10] = species on record: Mus musculus; assay: Percentage toxicity measured as ataxia.; assay type: organism-based; conditions: in vivo
Outline: (§3)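 Mice (groups of 10) were dosed sc with drug in 0.9% saline and watched for 20 min for overt toxicity (ataxia, convulsions, loss of righting reflex, death) before chloroform exposure.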

Canis familiaris [11] = assay: Blood level was measured in anesthetized dog at 0.042 dose; assay type: functional, Canis lupus familiaris
Canis familiaris [12] = species on record: Canis familiaris; assay: MABP value was measured in […] at 0.084 dose; assay type: functional, Canis lupus familiaris; outline: as §1
Canis familiaris [13] = assay: MABP value was measured in anesthetized dog at 0.038 dose; assay type: functional, Canis lupus familiaris; conditions: in the assay text read “unanesthetized dog” for “anesthetized dog”
Outline: (§4)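 Adult female dogs (6.7–14.5 kg) had the left anterior descending coronary artery ligated in two stages the day before testing. Dogs were unanesthetized. Ectopic beats (% of ventricular rate) and mean arterial pressure were read at maximal antiarrhythmic effect against the cumulative dose.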

Canis familiaris [14] = assay: Ventricular rate was measured in anesthetized dog at 0.056 dose; assay type: functional, Canis lupus familiaris, Heart; conditions: in the assay text read “unanesthetized dog” for “anesthetized dog”; outline: as §1
Canis familiaris [15] = assay: Ventricular rate was measured in anesthetized dog at 0.042d dose; assay type: functional, Canis lupus familiaris, Heart; conditions: in the assay text read “unanesthetized dog” for “anesthetized dog”; outline: as §1
Mus musculus [16] = species on record: Mus musculus; assay: Percentage toxicity measured as loss of righting reflex.; assay type: organism-based; conditions: in vivo; outline: as §3
Canis familiaris [17] = assay: Blood level was measured in anesthetized dog at 0.084 dose; assay type: functional, Canis lupus familiaris
Canis familiaris [18] = assay: % ectopic beats was measured in anesthetized dog at 0.038 dose; assay type: functional, Canis lupus familiaris, Heart; conditions: in the assay text read “unanesthetized” for “anesthetized”; outline: as §4
Canis familiaris [19] = assay: % ectopic beats was measured in unanesthetized dog at 0.056 dose
Canis familiaris [20] = assay: MABP value was measured in anesthetized dog at 0.042 dose; assay type: functional, Canis lupus familiaris
Mus musculus [21] = species on record: Mus musculus; assay: Percentage toxicity measured as convulsions.; assay type: organism-based; conditions: in vivo; outline: as §3
Mus musculus [22] = assay: Protection against chloroform induced arrhythmias in mice after subcutaneous administration at 100 mg/kg dose.; assay type: functional
Outline: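 Groups of 10 unanesthetized mice got sc injection of drug in 0.9% saline. After 20 min observation they were placed one by one in chloroform-vapor-saturated air. When breathing stopped, the thorax was opened and the heart inspected by eye; coordinated ventricular contractions counted as protected.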

CC(C)Oc1ccc2c(c1)C1(CCC2)CC(=O)N(CCCN(C)C)C1=O (configuration not stated)
Ventricular rate (Canis familiaris [1]): 165 beats min-1 | Ventricular rate (Canis familiaris [2]): 138 beats min-1 | Nature (Canis familiaris [3]): convulsion | mortality [4]: 0% | Cumulative dose (Canis familiaris [5]): 0.066 | MABP (Canis familiaris [6]): 110 mmHg | Ventricular rate (Canis familiaris [7]): 120 beats min-1 | Cumulative dose (Canis familiaris [8]): 0.077 and 0.133 | Ectopic beats (Canis familiaris [9]): 15% | Ataxia (Mus musculus [10]): 100% | Blood level (Canis familiaris [11]): 0.013 uM ml-1 | MABP (Canis familiaris [12]): 125 mmHg | MABP (Canis familiaris [13]): 75 mmHg | Ventricular rate (Canis familiaris [14]): 171 beats min-1 | Ventricular rate (Canis familiaris [15]): 150 beats min-1 | Loss of righting reflex (Mus musculus [16]): 10% | Blood level (Canis familiaris [17]): 0.021 uM ml-1 | Etopic beats (Canis familiaris [18]): 2% | Ectopic beats (Canis familiaris [19]): 5% | MABP (Canis familiaris [20]): 90 mmHg and 100 mmHg | Convulsion (Mus musculus [21]): 0% | Protection (Mus musculus [22]): 50%
